# From the M2OR odorant receptor database
# Tests used:
# Conditions in all cases: stereoisomer not certain
# [1] = target: T1, UniProt Q7TR79
# T1 sequence (whole entry): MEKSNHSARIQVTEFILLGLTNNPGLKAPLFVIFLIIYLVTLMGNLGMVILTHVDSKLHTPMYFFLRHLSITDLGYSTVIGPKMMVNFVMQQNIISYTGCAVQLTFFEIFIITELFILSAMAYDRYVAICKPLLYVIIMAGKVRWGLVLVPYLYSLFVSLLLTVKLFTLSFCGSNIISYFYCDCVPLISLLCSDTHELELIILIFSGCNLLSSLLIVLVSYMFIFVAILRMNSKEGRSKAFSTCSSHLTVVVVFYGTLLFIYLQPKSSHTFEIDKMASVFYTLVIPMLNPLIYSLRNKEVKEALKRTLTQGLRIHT
# Procedure, shortened: (§1)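 Each entry records the cell line, G-protein, co-transfected protein and tags used. Methods varied with the source, often transient luciferase assays in mammalian cell lines. A receptor–molecule pair is called responsive (active) if the original authors judged its signal statistically different from baseline and non-responsive (inactive) otherwise.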
# [2] = target: T2, UniProt Q7TRX0
# T2 sequence (whole entry): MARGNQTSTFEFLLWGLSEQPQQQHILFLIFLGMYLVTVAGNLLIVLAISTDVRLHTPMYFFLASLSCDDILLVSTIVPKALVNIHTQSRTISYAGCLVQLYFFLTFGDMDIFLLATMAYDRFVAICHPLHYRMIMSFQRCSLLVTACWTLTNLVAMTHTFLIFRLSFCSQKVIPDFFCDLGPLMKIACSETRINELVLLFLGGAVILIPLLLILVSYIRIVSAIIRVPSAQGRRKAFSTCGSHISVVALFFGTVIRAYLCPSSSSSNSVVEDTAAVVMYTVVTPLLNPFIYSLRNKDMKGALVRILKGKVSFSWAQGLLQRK
# Procedure, shortened: as §1
# [3] = target: T3, UniProt Q7TRM0
# T3 sequence (whole entry): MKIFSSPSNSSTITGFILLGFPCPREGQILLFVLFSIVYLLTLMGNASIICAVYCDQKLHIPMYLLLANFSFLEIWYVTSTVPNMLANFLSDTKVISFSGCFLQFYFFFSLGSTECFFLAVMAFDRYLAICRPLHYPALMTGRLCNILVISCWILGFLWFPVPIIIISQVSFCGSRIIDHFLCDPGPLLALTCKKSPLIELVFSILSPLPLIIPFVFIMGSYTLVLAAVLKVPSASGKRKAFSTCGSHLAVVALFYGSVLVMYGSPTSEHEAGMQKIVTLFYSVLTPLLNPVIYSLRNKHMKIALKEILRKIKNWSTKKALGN
# Procedure, shortened: as §1
# [4] = target: T4, UniProt Q7TRN9
# T4 sequence (whole entry): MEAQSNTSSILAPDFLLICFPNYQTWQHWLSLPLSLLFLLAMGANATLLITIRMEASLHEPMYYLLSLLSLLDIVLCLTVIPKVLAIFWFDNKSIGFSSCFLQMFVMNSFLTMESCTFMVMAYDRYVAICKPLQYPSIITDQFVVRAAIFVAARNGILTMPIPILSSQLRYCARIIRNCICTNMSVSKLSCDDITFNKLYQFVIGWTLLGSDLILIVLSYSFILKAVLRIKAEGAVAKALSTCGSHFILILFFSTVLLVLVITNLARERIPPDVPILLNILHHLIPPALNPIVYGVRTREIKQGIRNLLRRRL
# Procedure, shortened: as §1
# [5] = target: T5, UniProt Q7TRR8
# T5 sequence (whole entry): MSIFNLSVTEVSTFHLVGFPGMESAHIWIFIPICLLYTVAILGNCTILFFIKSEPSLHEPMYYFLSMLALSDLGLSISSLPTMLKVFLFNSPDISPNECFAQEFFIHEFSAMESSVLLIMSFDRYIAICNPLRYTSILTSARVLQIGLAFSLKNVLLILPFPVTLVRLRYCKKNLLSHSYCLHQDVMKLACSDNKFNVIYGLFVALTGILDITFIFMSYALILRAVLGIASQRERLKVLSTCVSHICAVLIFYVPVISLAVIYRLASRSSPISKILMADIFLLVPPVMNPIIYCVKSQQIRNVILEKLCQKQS
# Procedure, shortened: as §1
smiles,measurement,setting,value
CC(C)=CCCC(C)=CCOC(=O)C(C)C,odorant receptor agonist call,[1],inactive
same,odorant receptor agonist call,[2],inactive
CCCCCC(C)O (stereo not given),odorant receptor agonist call,[1],inactive
same,odorant receptor agonist call,[2],inactive
CCC=CCCC=CC=O,odorant receptor agonist call,[1],inactive
same,odorant receptor agonist call,[2],inactive
CSSSC,odorant receptor agonist call,[1],inactive
same,odorant receptor agonist call,[2],inactive
OCCCCCCCCCO,odorant receptor agonist call,[1],inactive
same,odorant receptor agonist call,[2],inactive
Cc1ccc(OC(=O)C(C)C)cc1,odorant receptor agonist call,[1],inactive
same,odorant receptor agonist call,[2],inactive
CCCC=O,odorant receptor agonist call,[1],inactive
same,odorant receptor agonist call,[2],inactive
CCCCCCCCCCOC(C)=O,odorant receptor agonist call,[1],inactive
same,odorant receptor agonist call,[2],inactive
CCc1nccnc1CC,odorant receptor agonist call,[1],inactive
same,odorant receptor agonist call,[2],inactive
CC=C(C)C=O,odorant receptor agonist call,[1],inactive
same,odorant receptor agonist call,[2],inactive
CCCCCCC(C)O (stereo not given),odorant receptor agonist call,[1],inactive
same,odorant receptor agonist call,[2],inactive
C=CC(C)=CCC=C(C)CCC=C(C)C,odorant receptor agonist call,[1],inactive
same,odorant receptor agonist call,[2],inactive
CCCCCC=CCCC=O,odorant receptor agonist call,[1],inactive
same,odorant receptor agonist call,[2],inactive
CC=Cc1ccc(OC)cc1,odorant receptor agonist call,[1],inactive
same,odorant receptor agonist call,[2],inactive
CC(C)=C1CCC(C)CC1=O (stereo not given),odorant receptor agonist call,[1],inactive
same,odorant receptor agonist call,[2],inactive
C=C(C)C1CCC2(C)OC2C1 (stereo not given),odorant receptor agonist call,[1],inactive
same,odorant receptor agonist call,[2],inactive
COc1ccccc1,odorant receptor agonist call,[1],inactive
same,odorant receptor agonist call,[2],inactive
O=C(O)CCCCBr,odorant receptor agonist call,[3],inactive
same,odorant receptor agonist call,[4],inactive
same,odorant receptor agonist call,[5],inactive
C=C(C)C1CCC(C)C(O)C1 (stereo not given),odorant receptor agonist call,[1],inactive
same,odorant receptor agonist call,[2],inactive
CC(=O)OCc1ccc2c(c1)OCO2,odorant receptor agonist call,[1],inactive
same,odorant receptor agonist call,[2],inactive
CCc1ccc(O)cc1,odorant receptor agonist call,[1],inactive
same,odorant receptor agonist call,[2],inactive
O=C(O)CCCBr,odorant receptor agonist call,[3],inactive
same,odorant receptor agonist call,[4],inactive
same,odorant receptor agonist call,[5],inactive
C=C1C2CCC(C2)C1(C)C (stereo not given),odorant receptor agonist call,[1],inactive
same,odorant receptor agonist call,[2],inactive
CC(C)CCN,odorant receptor agonist call,[1],inactive
same,odorant receptor agonist call,[2],inactive
CCCCCCC=CC=O,odorant receptor agonist call,[1],inactive
same,odorant receptor agonist call,[2],inactive
COc1cnccn1,odorant receptor agonist call,[1],inactive
same,odorant receptor agonist call,[2],inactive
CCCCCCCCCCCO,odorant receptor agonist call,[1],inactive
same,odorant receptor agonist call,[2],inactive
CCCCCCCCCC=CC=O,odorant receptor agonist call,[1],inactive
same,odorant receptor agonist call,[2],inactive
CCCCCOC(=O)CC,odorant receptor agonist call,[1],inactive
same,odorant receptor agonist call,[2],inactive
